Reference: ChEMBL document CHEMBL3102789, “Synthesis and biological evaluation of novel oxadiazole derivatives: a new class of thymidine phosphorylase inhibitors as potential anti-tumor agents” (Bioorg Med Chem, 2014)

How the values were obtained:
[1] = molecular target: Thymidine phosphorylase (Escherichia coli K-12, UniProt P07650); assay: Inhibition of Escherichia coli thymidine phosphorylase using […] as substrate after 10 mins by spectrophotometric analysis
In short: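 Commercial E. coli TP in potassium phosphate buffer, pH 7.4, with […] substrate (1.5 mM stock). Test material incubated with the reaction mix for 10 min at 25 °C. Absorbance at 290 nm then read continuously at 10, 20 and 30 min. Substrate-free blanks were subtracted. Run in triplicate; IC50 given as mean ± SEM of three independent experiments.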

[2] = molecular target: Thymidine phosphorylase (Escherichia coli K-12) (UniProt P07650); assay: Ratio of 7-deazaxanthine IC50 to compound IC50 for Escherichia coli thymidine phosphorylase using […] as substrate after 10 mins by spectrophotometric analysis
Chain of Thymidine phosphorylase (Escherichia coli K-12) (P07650 whole entry, looked up): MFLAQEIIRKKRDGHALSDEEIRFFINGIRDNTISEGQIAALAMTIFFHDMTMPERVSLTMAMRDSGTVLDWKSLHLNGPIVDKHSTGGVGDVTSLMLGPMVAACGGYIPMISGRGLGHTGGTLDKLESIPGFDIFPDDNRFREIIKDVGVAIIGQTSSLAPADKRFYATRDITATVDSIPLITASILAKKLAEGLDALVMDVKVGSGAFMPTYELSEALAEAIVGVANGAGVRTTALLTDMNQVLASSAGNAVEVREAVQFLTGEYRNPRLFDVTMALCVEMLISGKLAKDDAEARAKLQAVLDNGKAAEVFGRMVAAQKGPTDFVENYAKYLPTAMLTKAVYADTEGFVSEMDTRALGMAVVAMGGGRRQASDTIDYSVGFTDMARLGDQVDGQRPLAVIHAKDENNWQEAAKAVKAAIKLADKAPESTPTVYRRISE

Chain of Thymidine phosphorylase (P07650 whole entry): as the sequence (P07650 whole entry, looked up) above

Row | SMILES | IC50 [1] | Ratio IC50 [2]
1 | S=c1oc(-c2ccc(Cl)cc2)nn1CNc1ccc(Br)cc1 | 173 µM | 
2 | Cc1ccccc1NCn1nc(-c2ccc(Cl)cc2)oc1=S | 58.2 µM | 
3 | Cc1ccc(-c2nn(CNc3ccc(C)c(C)c3)c(=S)o2)cc1 | 83.2 µM | 
4 | S=c1oc(-c2ccccc2Br)nn1CNc1ccc(Br)cc1 | 26.3 µM | 
5 | S=c1oc(-c2ccc(Cl)cc2)nn1CNc1ccccc1Cl | 46.4 µM | 
6 | COc1cc(-c2nn(CNc3ccccc3C)c(=S)o2)cc(OC)c1OC | 117 µM | 
7 | COc1ccc([N+](=O)[O-])cc1NCn1nc(-c2ccc(C)cc2)oc1=S | 14.4 µM | 2.5
8 | S=c1oc(-c2ccccc2Br)nn1CNc1ccccc1Cl | 21.8 µM | 
9 | COc1ccccc1NCn1nc(-c2ccccc2Br)oc1=S | 17.6 µM | 
10 | COc1cc(-c2nn(CNCCc3ccccc3)c(=S)o2)cc(OC)c1OC | 69.3 µM | 
11 | Cc1ccc(-c2nn(CNc3ccc(Cl)c(Cl)c3)c(=S)o2)cc1 | 134 µM | 
12 | Cc1ccc(NCn2nc(-c3ccc(C)cc3)oc2=S)cc1 | 54.7 µM | 
13 | Cc1ccc(-c2nn(CNc3cccc(C)c3C)c(=S)o2)cc1 | 23.7 µM | 
14 | Oc1ccccc1-c1nn(CNc2ccccc2Cl)c(=S)o1 | 130 µM | 

Further lines, results first:

Row | IC50 [1] | Ratio IC50 [2] | SMILES
15 | 118 µM |  | S=c1oc(-c2ccccc2)nn1CNc1ccccc1Cl
16 | 87.2 µM |  | COc1ccccc1NCn1nc(-c2ccccc2)oc1=S
17 | 84.4 µM |  | COc1cccc(NCn2nc(-c3ccc(C)cc3)oc2=S)c1
18 | 40.6 µM |  | Cc1ccc(NCn2nc(-c3ccccc3)oc2=S)cc1C
19 | 40.6 µM |  | COc1cccc(NCn2nc(-c3ccccc3)oc2=S)c1
20 | 104 µM |  | Cc1ccc(-c2nn(CNc3ccccc3)c(=S)o2)cc1
21 | 88.7 µM |  | COc1ccccc1NCn1nc(-c2ccc(Cl)cc2)oc1=S
